The list is not random: actives were taken first. Their share in the collection is about 4%.
TAAR1 antag – human TAAR1 antagonism; CHO RD-HGA16 TAAR1, Fluo-8 calcium fluorescence, antagonist; inhibition, % at 3 µM; 360,000 compounds, 1.5% hits;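 active = inhibition above a per-plate cutoff, the mean inhibition of test compounds on that plate plus 3 SD, cut at about 49% in these data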
Target sequence (Q96RJ0 whole entry, looked up): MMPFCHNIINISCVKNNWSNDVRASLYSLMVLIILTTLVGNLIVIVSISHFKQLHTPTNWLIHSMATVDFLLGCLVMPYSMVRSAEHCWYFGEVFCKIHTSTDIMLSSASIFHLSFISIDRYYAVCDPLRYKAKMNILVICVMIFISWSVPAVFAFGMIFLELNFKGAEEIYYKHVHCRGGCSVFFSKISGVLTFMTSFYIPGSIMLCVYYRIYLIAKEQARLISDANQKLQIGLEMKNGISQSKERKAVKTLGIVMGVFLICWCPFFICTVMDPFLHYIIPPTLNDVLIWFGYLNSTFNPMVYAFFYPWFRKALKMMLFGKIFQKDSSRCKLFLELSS
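Test system: CHO RD-HGA16 cells bearing hTAAR1 | Reagent: β-PEA, EC80 | Compound dosing: 3 µM, single point | Schedule: Dye loading 75 min at 37 °C, then 30 min room temperature | Signal: Calcium fluorescence with Fluo-8 | Evaluation: Percent inhibition of PEA-evoked calcium signal, max/basal emission ratio | Control set: DMSO-only wells and EC80 β-PEA-stimulated wells | Repeats: Singlicate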
CHO parental Ca – signal in parental CHO cells, OX1R antagonist counter-screen. parental CHO-K1, ATP-induced calcium, Fluo-8 fluorescence. 330,000 compounds, 0.63% hits. inhibition, % at 5.6 µM;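 active = inhibition above that plate's mean sample inhibition plus 3 SD, cut at about 26% in these data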
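Test system: untransfected parental CHO cell line. Compound: one dose, 5.6 µM nominal. Detection: intracellular calcium via Fluo-8 no-wash fluorescent dye. Measure: % inhibition. Benchmarks: ATP-challenged DMSO wells low, unchallenged DMSO wells high.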
NTR1 agonist – activates human neurotensin receptor 1 | P30989 | NTR1-U2OS beta-arrestin-GFP spot imaging, agonist mode | activation, % at 20 µM | 330,000 compounds, 0.17% hits;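 active = activation at or above 40% of the spot to cytoplasm intensity ratio, with at least 20 cells analyzed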
OX1R antag-1 – blocks the human orexin 1 receptor; O43613; OX1R-expressing cells, FRET antagonist read-out; inhibition, % at 6.6 µM; 330,000 compounds, 1.8% hits; AID 485270; in the data active = inhibition mostly above about 38%, no sharp cut-off; inactive = mostly below about 40%
Target sequence (O43613 whole entry, looked up): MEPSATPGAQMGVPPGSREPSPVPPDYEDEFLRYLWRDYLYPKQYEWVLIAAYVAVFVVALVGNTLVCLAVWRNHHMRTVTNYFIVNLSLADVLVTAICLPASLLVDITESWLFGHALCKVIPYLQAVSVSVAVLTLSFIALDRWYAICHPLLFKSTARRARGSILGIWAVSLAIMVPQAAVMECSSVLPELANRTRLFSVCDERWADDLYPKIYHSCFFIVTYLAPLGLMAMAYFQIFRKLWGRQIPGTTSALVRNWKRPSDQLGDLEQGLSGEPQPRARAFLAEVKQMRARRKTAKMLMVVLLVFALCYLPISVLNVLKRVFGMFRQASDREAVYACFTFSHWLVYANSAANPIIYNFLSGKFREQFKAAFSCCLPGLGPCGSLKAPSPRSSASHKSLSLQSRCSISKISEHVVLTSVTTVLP
TAAR1 ag – agonists of human TAAR1. Q96RJ0. CHO RD-HGA16 TAAR1, Fluo-8 calcium fluorescence; vehicle wells 0%, saturating PEA agonist 100%. activation, % at 3 µM. 360,000 compounds, 0.99% hits. AID 624467;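 active = activation above the mean activation of all test compounds in the run plus 3 SD, cut at about 38% in these data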
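System: CHO RD-HGA16 cells carrying human TAAR1 plus Gα16; Incubation: 17-24 h seeding, 75 min 37 °C dye, 30 min RT; Measured by: Fluo-8 fluorescence, 5 s baseline then 140 s kinetic read; Control set: DMSO and PEA EC100; Replication: single well for each compound.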
OX1R antag-2 – antagonists of human orexin 1 receptor | O43613 | CHO/OX1R cells, Fluo-8 calcium fluorescence, orexin A | inhibition, % at 5 µM | 330,000 compounds, 0.43% hits;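 active = inhibition above its plate's threshold, mean inhibition of all tested compounds on the plate plus 3 SD, cut at about 37% in these data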
OX1R Fluo8 conf – confirmation of human orexin 1 receptor antagonists; shares compounds with OX1R antag-2; 1,100 compounds, 38% hits; inhibition, % at 5 µM; CHO/OX1R cells, orexin A calcium Fluo-8 fluorescence; AID 492963; in the data active = inhibition above about 29%
CHO Ca triplic – counter-screen: parental CHO calcium response change, triplicate; shares compounds with OX1R antag-2; parental CHO-K1, ATP-induced calcium, Fluo-8 fluorescence; inhibition, % at 5.6 µM; 1,100 compounds, 9.3% hits;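 active = inhibition above a per-plate limit, the mean inhibition of that plate's test compounds plus 3 SD, cut at about 25% in these data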
OX1R HTRF conf – confirmation of human orexin 1 receptor antagonists, HTRF format | shares compounds with OX1R antag-1 | OX1R-expressing cells, HTRF antagonist assay | inhibition, % at 6.6 µM | 1,800 compounds, 49% hits; in the data active = inhibition above about 55%;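 note: CHO cells expressing OX1R stimulated with orexin A at about EC80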
CHO-K1 HTRF cnt – counter-screen for OX1R antagonists: effect in parental CHO-K1 cells | shares compounds with OX1R antag-1 | HTRF counterscreen | 1,800 compounds, 48% hits | AID 493232 | inhibition, % at 6.6 µM; in the data active = inhibition above about 17%
Large screens that a line does not name were inactive (follow-up assays come after a bar, where shown).

CCN(CC)S(=O)(=O)c1cc(NC(=O)CSCc2c(C)noc2C)ccc1C	OX1R antag-1 74.4, OX1R antag-2 45.7 | OX1R Fluo8 conf 35.7 | CHO Ca triplic inactive | OX1R HTRF conf 80.2 | CHO-K1 HTRF cnt inactive
COc1cc2cc(C(=O)N/N=C/c3ccc(F)cc3)[nH]c2cc1OC	OX1R antag-1 67.5 | OX1R Fluo8 conf inactive | CHO Ca triplic inactive | OX1R HTRF conf 73.3 | CHO-K1 HTRF cnt inactive
COc1cccc(-c2cc(C(=O)Nc3ccccc3SC)no2)c1	OX1R antag-1 60.5, OX1R antag-2 75.7 | OX1R Fluo8 conf 70.8 | CHO Ca triplic inactive | OX1R HTRF conf 94.6 | CHO-K1 HTRF cnt inactive
CC1=C(C(=O)OCc2ccc3c(c2)OCO3)C(c2cccc([N+](=O)[O-])c2)NC(=O)N1 (stereo not drawn)	none | OX1R Fluo8 conf inactive | CHO Ca triplic inactive
Cn1c2ccccc2c2cc(/C=N/NC(=O)c3ccc(O)cc3O)ccc21	OX1R antag-1 91.5 (no result: TAAR1 antag, TAAR1 ag) | OX1R Fluo8 conf inactive | CHO Ca triplic 25.0 | OX1R HTRF conf 73.3 | CHO-K1 HTRF cnt inactive
COc1ccc(NC(=O)CSc2nc3sc(C)cc3c(=O)n2C)c(OC)c1	OX1R antag-1 88.4, OX1R antag-2 42.6 | OX1R Fluo8 conf 30.9 | CHO Ca triplic inactive | OX1R HTRF conf 85.8 | CHO-K1 HTRF cnt inactive
CCn1c(SCC(=O)Nc2ccc3c(c2)c2ccccc2n3CC)nnc1-c1ccco1	OX1R antag-1 81, OX1R antag-2 64 | OX1R Fluo8 conf 35 | CHO Ca triplic inactive | OX1R HTRF conf 83 | CHO-K1 HTRF cnt inactive
CCc1cccc(C)c1NC(=O)CN1C(=O)NC(C)(CCC(C)C)C1=O (stereo not drawn)	none
Cc1ccnc(NC(=O)c2oc3ccccc3c2C)c1	OX1R antag-1 96, OX1R antag-2 51 | OX1R Fluo8 conf 49 | CHO Ca triplic inactive | OX1R HTRF conf 91 | CHO-K1 HTRF cnt inactive
CCN(CC)c1ccc(/C=N/NC(=O)c2nnn(-c3nonc3N)c2C(C)C)c(O)c1	OX1R antag-1 96.1, OX1R antag-2 58.8 | OX1R Fluo8 conf inactive | CHO Ca triplic inactive | OX1R HTRF conf 68.9 | CHO-K1 HTRF cnt inactive
C#CCOCCOCCOCCNc1nc(N2CCN(C(=O)[C@H](CCCN=C(N)N)n3cc(C(N)[C@@H](C)CC)nn3)CC2)nc(N2CCN(C(=O)[C@H](CCC(=O)O)n3cc([C@@H](N)CCCCN)nn3)CC2)n1 (stereo partly drawn)	none
COc1ccc(/C=C/C(=O)OCC(=O)c2c(C)[nH]c3ccccc23)cc1OC	OX1R antag-1 76.0, OX1R antag-2 49.2 | OX1R Fluo8 conf 43.8 | CHO Ca triplic inactive | OX1R HTRF conf 80.0 | CHO-K1 HTRF cnt inactive
Cn1ccsc1=NC(=O)c1cccc(OC(F)F)c1	none
COc1ccccc1NC(=O)[C@@H]1CCCN1S(=O)(=O)c1ccc(Cl)cc1	OX1R antag-1 58, OX1R antag-2 48 | OX1R Fluo8 conf 52 | CHO Ca triplic inactive | OX1R HTRF conf 70 | CHO-K1 HTRF cnt inactive
CC(=O)Nc1ccc(-c2nnc(SCC(=O)Nc3ccc4c(c3)oc3ccccc34)n2C)cc1	none | OX1R Fluo8 conf inactive | CHO Ca triplic inactive
COc1ccc(Nc2nc(NCc3cccs3)nc3ccsc23)cc1OC	none (no result: CHO parental Ca, NTR1 agonist, OX1R antag-1, OX1R antag-2)
CC(=O)Nc1ccc(S(=O)(=O)NCC(=O)OCC(=O)N2CCCCCC2)cc1	none
COc1ccc(CCN2C(=O)C(Oc3ccccc3)C2c2ccc3c(c2)OCO3)cc1 (stereo not drawn)	none
CN1CCC/C1=C/C=C1\SC(=S)NC1=O	OX1R antag-1 80 (no result: NTR1 agonist) | OX1R Fluo8 conf 33 | CHO Ca triplic 32 | OX1R HTRF conf inactive | CHO-K1 HTRF cnt 98
O=C(NCC1CCN(C(=O)C(=O)c2cc3ccccc3o2)CC1)c1cccnc1	none (no result: CHO parental Ca, NTR1 agonist, OX1R antag-1, OX1R antag-2)
O=C(C(=O)N1CCC(CNS(=O)(=O)c2ccc3ccccc3c2)CC1)c1cc2ccccc2o1	none (no result: CHO parental Ca, NTR1 agonist, OX1R antag-1, OX1R antag-2)
COc1cccc(C(=O)NCC2CCCN2S(=O)(=O)c2ccccc2)c1 (stereo not drawn)	OX1R antag-1 49.2 | OX1R Fluo8 conf inactive | CHO Ca triplic inactive | OX1R HTRF conf 62.9 | CHO-K1 HTRF cnt inactive
CCCCS(=O)(=O)N1C2=NC(C(=O)OCC)=C(C(=O)OCC)C3N(Cc4ccc(C#N)cc4)c4ccccc4[C@]23C[C@H]1C(=O)OC (stereo partly drawn)	none (no result: CHO parental Ca, NTR1 agonist, OX1R antag-1, OX1R antag-2)
C[C@H](CO)N1C[C@H](C)[C@@H](CN(C)C(=O)Nc2ccc3c(c2)OCCO3)OCc2cn(nn2)CCCC1=O	none (no result: CHO parental Ca, NTR1 agonist, OX1R antag-1, OX1R antag-2)
O=C(Nc1ccccc1)[C@@H]1CCCN1S(=O)(=O)c1ccc(Cl)cc1	OX1R antag-1 62, OX1R antag-2 45 | OX1R Fluo8 conf 39 | CHO Ca triplic inactive | OX1R HTRF conf 78 | CHO-K1 HTRF cnt inactive
COc1ccc(NC(=O)C(=O)Nc2cccc3cccnc23)cc1OC	OX1R antag-1 81.0, OX1R antag-2 53.3 | OX1R Fluo8 conf 61.3 | CHO Ca triplic inactive | OX1R HTRF conf 92.6 | CHO-K1 HTRF cnt inactive
O=C(Nc1ccc(-c2nc3ccccc3o2)cc1)c1ccc2c(c1)OCO2	none
Cc1cc(-c2ccc(N3CCOCC3)cc2)nc2ccccc12	OX1R antag-1 91.0 | OX1R Fluo8 conf 54.3 | CHO Ca triplic inactive | OX1R HTRF conf 93.0 | CHO-K1 HTRF cnt inactive
NNC(=O)c1cc2c(N3CCC(Cc4ccccc4)CC3)ncnc2s1	none | OX1R Fluo8 conf inactive | CHO Ca triplic inactive
Cc1cc(NC(=O)CSc2nc3ccccc3[nH]2)n(-c2ccccc2)n1	OX1R antag-1 59.9, OX1R antag-2 60.7 | OX1R Fluo8 conf inactive | CHO Ca triplic inactive | OX1R HTRF conf 61.9 | CHO-K1 HTRF cnt inactive
O=C(O)c1ccc(/C=C2\SC(=S)N(NC(=O)c3ccccc3[N+](=O)[O-])C2=O)cc1	none (no result: CHO parental Ca, OX1R antag-1, OX1R antag-2)
O=C1C(Cc2ccccc2)Nc2ncnc(N3CCc4ccccc4C3)c2N1Cc1ccc(Br)cc1 (stereo not drawn)	none (no result: TAAR1 antag, TAAR1 ag)
O=S(=O)(Cc1ccc(Cl)cc1)c1ncc(CO)n1Cc1ccccc1	none
Cc1cccc(NC(=S)NCC(C)CSc2ccc(Cl)cc2)c1 (stereo not drawn)	none | OX1R Fluo8 conf inactive | CHO Ca triplic inactive
CCn1c(SCC(=O)Nc2ccc3c(c2)oc2ccccc23)nnc1-c1ccc(N)cc1	OX1R antag-1 84 | OX1R Fluo8 conf 37 | CHO Ca triplic inactive | OX1R HTRF conf inactive | CHO-K1 HTRF cnt inactive
CCOC(=O)C1=C(COC(=O)c2cc(Br)c(Br)s2)NC(=O)NC1C (stereo not drawn)	OX1R antag-1 49.3 | OX1R Fluo8 conf inactive | CHO Ca triplic inactive | OX1R HTRF conf inactive | CHO-K1 HTRF cnt inactive
CSc1nc2ccc3nc(NC(=O)c4ccccc4)sc3c2s1	OX1R antag-1 83.8, OX1R antag-2 46.4 | OX1R Fluo8 conf 78.8 | CHO Ca triplic inactive | OX1R HTRF conf 95.3 | CHO-K1 HTRF cnt inactive
Nc1nonc1-n1nnc(C(=O)N/N=C/c2cc(Cl)ccc2O)c1CN1CCCCCC1	none

From PubChem BioAssay
